Results reported in ChEMBL document CHEMBL4699573, “Design, Synthesis, and Pharmacological Evaluation of Analogues Derived from the PLEV Tetrapeptide as Protein-Protein Interaction Modulators of Voltage-Gated Sodium Channel 1.6” (J Med Chem, 2020).
The source made the active and inactive calls. No cut-off for these calls is given here. Starred links: 1 amine or outer side, 2 acyl side, 3 side chain; linkers in the order of their positions; H or OH if unused. Residues, ends and D or L forms follow the SMILES beside them. *: point of attachment. Benzenesulfonyl(4-F) = O=S(=O)(c1ccc(F)cc1)*; NH(1-Adamantyl) = C1C2CC3CC1CC(N*)(C2)C3; Cyclohexanecarbonyl = O=C(C1CCCCC1)*; Fmoc = O=C(OCC1c2ccccc2-c2ccccc21)*; Benzoyl(4-F) = O=C(c1ccc(F)cc1)*; Piperazinyl(4-Me) = CN1CCN(*)CC1; Decanoyl = CCCCCCCCCC(=O)*; Cbz = O=C(OCc1ccccc1)*; NHcHex = C1CCC(N*)CC1; CO = O=C([*:1])[*:2]; OtBu = CC(C)(C)O*; X3 = OC1CN(*)C1; OAll = C=CCO*

Experiments:
HEK293 [1] = experiment: Modulation of recombinant human FGF141b (1 to 252 residues)-recombinant human Nav1.6 C-terminal tail (1763 to 1976 residues) protein-protein interaction expressed in HEK293 cells assessed as relative luminescence value at 50 uM measured at 2 mins interval for 20 mins by split-luciferase complementation assay relative to control; assay type: cell-based; settings: time min 2-20
Summary of the method: (§1)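 Double-stable HEK293 line expressing CLuc-FGF14 and CD4-Nav1.6-C-tail-NLuc, kept on G418 and puromycin. Cells seeded for 24 h, then given compound for 1 h in serum-free, phenol red-free DMEM/F12 with a final 0.5% DMSO: 50 μM for screening, 0.25–100 μM over eight concentrations for dose-response; n = 4. D-luciferin added and read every 2 min for 20 min at 37 °C. Peak luminescence expressed as percent of per-plate DMSO mean (n = 32). IC50 from four-parameter nonlinear fit. At least 3 experiments.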

[2] = molecular target: T1, Sodium channel protein type 8 subunit alpha (Homo sapiens, UniProt Q9UQD0); experiment: Binding affinity to human recombinant Nav1.6 C-terminal domain expressed in Escherichia coli BL21 assessed as association rate constant by SPR analysis; settings: filed as modulator
Summary of the method: (§2)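 Biacore T100 runs with FGF14 (17,896 RU) or Nav1.6 C-tail (6,800 RU) amine-coupled on CM5 at pH 5.5. Compounds at 0.195–200 μM in PBS, 0.005% Tween-20, 2% DMSO; 50 μL/min at 25 °C. 120 s association, 150 s dissociation, DMSO calibration, blank subtraction. Rates from a Langmuir 1:1 fit; KD averages the kinetic and steady-state values. At least duplicate experiments.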
Target sequence in this assay (Q9UQD0 whole entry, looked up, the tested form may be a part): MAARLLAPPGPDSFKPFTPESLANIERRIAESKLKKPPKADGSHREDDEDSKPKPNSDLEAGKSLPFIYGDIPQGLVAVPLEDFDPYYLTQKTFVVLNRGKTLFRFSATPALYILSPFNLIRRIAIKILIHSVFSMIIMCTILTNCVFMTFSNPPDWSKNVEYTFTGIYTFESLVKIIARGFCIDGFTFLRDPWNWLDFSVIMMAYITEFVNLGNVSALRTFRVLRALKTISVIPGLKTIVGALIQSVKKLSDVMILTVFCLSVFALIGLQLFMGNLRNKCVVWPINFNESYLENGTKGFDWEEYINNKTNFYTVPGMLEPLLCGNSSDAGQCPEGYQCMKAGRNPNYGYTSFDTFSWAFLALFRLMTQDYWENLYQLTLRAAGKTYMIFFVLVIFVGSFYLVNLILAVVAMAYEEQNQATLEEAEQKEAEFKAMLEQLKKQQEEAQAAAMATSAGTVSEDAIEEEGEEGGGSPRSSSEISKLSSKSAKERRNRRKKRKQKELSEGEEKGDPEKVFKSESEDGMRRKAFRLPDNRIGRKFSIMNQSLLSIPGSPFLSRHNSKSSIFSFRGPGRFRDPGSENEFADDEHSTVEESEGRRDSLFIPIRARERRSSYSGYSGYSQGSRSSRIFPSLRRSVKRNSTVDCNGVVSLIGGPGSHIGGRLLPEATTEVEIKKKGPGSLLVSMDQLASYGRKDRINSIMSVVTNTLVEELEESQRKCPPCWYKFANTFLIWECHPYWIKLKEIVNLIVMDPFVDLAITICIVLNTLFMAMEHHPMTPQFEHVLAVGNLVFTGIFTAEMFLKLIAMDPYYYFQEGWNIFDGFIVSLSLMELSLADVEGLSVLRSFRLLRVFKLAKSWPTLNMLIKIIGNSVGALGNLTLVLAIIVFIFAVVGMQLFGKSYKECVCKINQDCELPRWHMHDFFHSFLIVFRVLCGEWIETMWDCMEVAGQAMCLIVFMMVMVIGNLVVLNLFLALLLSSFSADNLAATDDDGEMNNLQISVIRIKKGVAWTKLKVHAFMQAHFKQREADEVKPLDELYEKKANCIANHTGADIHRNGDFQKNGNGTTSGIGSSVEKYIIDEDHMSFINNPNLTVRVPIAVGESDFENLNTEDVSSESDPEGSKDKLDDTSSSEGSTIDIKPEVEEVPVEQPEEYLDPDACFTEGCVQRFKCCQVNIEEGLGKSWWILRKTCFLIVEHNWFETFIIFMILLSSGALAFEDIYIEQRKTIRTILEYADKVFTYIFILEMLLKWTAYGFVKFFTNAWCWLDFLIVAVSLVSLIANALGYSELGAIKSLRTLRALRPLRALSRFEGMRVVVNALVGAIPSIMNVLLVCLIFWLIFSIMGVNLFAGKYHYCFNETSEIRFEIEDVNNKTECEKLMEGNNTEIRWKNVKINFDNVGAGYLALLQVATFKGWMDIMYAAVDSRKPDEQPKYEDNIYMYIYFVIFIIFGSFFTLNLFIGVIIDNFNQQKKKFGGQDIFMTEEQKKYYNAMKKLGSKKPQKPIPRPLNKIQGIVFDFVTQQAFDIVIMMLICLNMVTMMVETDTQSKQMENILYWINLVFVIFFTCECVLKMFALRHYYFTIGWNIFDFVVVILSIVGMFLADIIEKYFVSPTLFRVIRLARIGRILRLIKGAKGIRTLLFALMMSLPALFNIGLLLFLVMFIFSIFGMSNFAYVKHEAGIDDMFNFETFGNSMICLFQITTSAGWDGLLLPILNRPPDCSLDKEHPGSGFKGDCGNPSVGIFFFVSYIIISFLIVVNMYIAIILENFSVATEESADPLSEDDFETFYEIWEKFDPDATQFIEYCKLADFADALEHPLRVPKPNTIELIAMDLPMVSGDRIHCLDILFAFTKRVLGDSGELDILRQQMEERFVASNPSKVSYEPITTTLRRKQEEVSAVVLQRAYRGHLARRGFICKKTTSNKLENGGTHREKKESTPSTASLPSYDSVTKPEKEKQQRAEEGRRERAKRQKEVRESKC

HEK293 [3] = experiment: Cytotoxicity against HEK293 cells assessed as reduction in cell viability measured after 18 hrs by celltiter-blue assay; settings: human, hek293, 18 h
[4] = molecular target: T1, Sodium channel protein type 8 subunit alpha; experiment: Binding affinity to human recombinant Nav1.6 C-terminal domain expressed in Escherichia coli BL21 assessed as dissociation constant by SPR analysis; summary of the method: as §2
Target sequence in this assay (Q9UQD0 whole entry, the tested form may be a part): as the sequence (Q9UQD0 whole entry, looked up, the tested form may be a part) above

[5] = Modulation of recombinant human FGF141b (1 to 252 residues)-recombinant human Nav1.6 C-terminal tail (1763 to 1976 residues) protein-protein interaction expressed in HEK293 cells measured at 2 mins interval for 20 mins by split-luciferase complementation assay; assay type: cell-based; summary of the method: as §1
HEK293 [6] = experiment: Inhibition of full-length Photinus pyralis luciferase transfected in HEK293 cells at 25 uM incubated for 1 hrs by split-luciferase complementation assay; assay type: cell-based
Summary of the method: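 HEK293 cells transfected with full-length Photinus pyralis luciferase, then treated 1 h with 25 μM compound (n = 4) or 0.5% DMSO (n = 32). Luminescence read after D-luciferin addition, as in the LCA, normalized to per-plate DMSO controls. One-way ANOVA with Dunnett's test.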

HEK293 [7] = experiment: Modulation of recombinant human FGF141b (1 to 252 residues)-recombinant human Nav1.6 C-terminal tail (1763 to 1976 residues) protein-protein interaction expressed in HEK293 cells measured at 2 mins interval for 20 mins by split-luciferase complementation assay relative to control; assay type: cell-based; settings: filed as modulator, time min 2-20; summary of the method: as §1
[8] = molecular target: T1, Sodium channel protein type 8 subunit alpha; experiment: Binding affinity to human recombinant Nav1.6 C-terminal domain expressed in Escherichia coli BL21 assessed as assessed as induction of protein denaturation by measuring change in melting temperature at 10 uM by fluorescent dye based thermal shift assay; settings: filed as modulator, dose 50.0 µM
Target sequence in this assay (Q9UQD0 whole entry, looked up, the tested form may be a part): as above

[9] = molecular target: T2, Fibroblast growth factor 14 (Homo sapiens) (UniProt Q92915); experiment: Binding affinity to human recombinant FGF14 expressed in Escherichia coli BL21 assessed as assessed as induction of protein denaturation by measuring change in melting temperature at 50 uM by fluorescent dye based thermal shift assay; settings: filed as modulator
T2 sequence (whole entry): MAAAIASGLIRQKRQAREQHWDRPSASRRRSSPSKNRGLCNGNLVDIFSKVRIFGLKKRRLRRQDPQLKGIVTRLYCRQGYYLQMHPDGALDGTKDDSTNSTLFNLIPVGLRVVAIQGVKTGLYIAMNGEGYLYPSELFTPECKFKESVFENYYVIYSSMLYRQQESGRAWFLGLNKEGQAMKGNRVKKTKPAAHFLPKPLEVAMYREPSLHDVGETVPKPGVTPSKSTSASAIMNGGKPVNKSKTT

[10] = molecular target: T1, Sodium channel protein type 8 subunit alpha; experiment: Binding affinity to human recombinant Nav1.6 C-terminal domain expressed in Escherichia coli BL21 assessed as dissociation rate constant by SPR analysis; settings: filed as modulator; summary of the method: as §2
Target sequence in this assay (Q9UQD0 whole entry, looked up, the tested form may be a part): as the sequence (Q9UQD0 whole entry, looked up, the tested form may be a part) above

SMILES: CC(C)C[C@H](NC(=O)[C@@H]1CCCN1C(=O)OCc1ccccc1)C(=O)N[C@@H](CCC(=O)OC(C)(C)C)C(=O)N[C@H](C(=O)NC1CCCCC1)C(C)C (Cbz-PLE(OtBu)V-NHcHex)
- Activity (HEK293 [1]): 117%

SMILES: C=CCOC(=O)[C@@H](NC(=O)[C@H](CCC(=O)OC(C)(C)C)NC(=O)[C@H](CC(C)C)NC(=O)[C@@H]1CCCN1C(=O)OCc1ccccc1)C(C)C (Cbz-PLE(OtBu)V-OAll)
- K [2]: 2.57 10^5/M/s
- Activity (HEK293 [3]): Non-Toxic
- Kd [4]: > 200 µM
- IC50 [5]: 15.4 µM
- inhibition (HEK293 [6]): inactive
- Efficacy (HEK293 [7]): 90.7%
- ΔTm [8]: -0.87 °C
- ΔTm [9]: 0.67 °C
- K [10]: 4.49 10^-3/s
- Activity (HEK293 [1]; filed as modulator): 11.9%

SMILES: COC(=O)[C@@H](NC(=O)[C@H](CCC(=O)OC(C)(C)C)NC(=O)[C@H](CC(C)C)NC(=O)[C@@H]1CCCN1C(=O)OCc1ccccc1)C(C)C (Cbz-PLE(OtBu)V-OMe)
- Activity (HEK293 [3]): Non-Toxic
- IC50 [5]: 22.4 µM
- inhibition (HEK293 [6]): inactive
- Efficacy (HEK293 [7]): 93.3%
- Activity (HEK293 [1]; filed as modulator): 39.8%

SMILES: CC(C)C[C@H](NC(=O)[C@@H]1CCCN1C(=O)OCc1ccccc1)C(=O)N[C@@H](CCC(=O)OC(C)(C)C)C(=O)N[C@H](C(=O)N1CC(O)C1)C(C)C (Cbz-PLE(OtBu)V-X3)
- Activity (HEK293 [1]): 112%

SMILES: CC(C)C[C@H](NC(=O)[C@@H]1CCCN1C(=O)OCc1ccccc1)C(=O)N[C@@H](CCC(=O)OC(C)(C)C)C(=O)N[C@H](C(=O)NC12CC3CC(CC(C3)C1)C2)C(C)C (Cbz-PLE(OtBu)V-{NH(1-Adamantyl)})
- Activity (HEK293 [1]): 81.5%

SMILES: CC(C)C[C@H](NC(=O)[C@@H]1CCCN1C(=O)OCc1ccccc1)C(=O)N[C@@H](CCC(=O)OC(C)(C)C)C(=O)N[C@H](C(=O)N1CCN(C)CC1)C(C)C (Cbz-PLE(OtBu)V-{Piperazinyl(4-Me)})
- Activity (HEK293 [1]): 54.2%

SMILES: CC(C)C[C@H](NC(=O)[C@@H]1CCCN1C(=O)C1CCCCC1)C(=O)N[C@@H](CCC(=O)OC(C)(C)C)C(=O)N[C@H](C(N)=O)C(C)C (Cyclohexanecarbonyl-PLE(OtBu)V-NH2)
- Activity (HEK293 [1]): 104%

SMILES: CCCCCCCCCC(=O)N1CCC[C@H]1C(=O)N[C@@H](CC(C)C)C(=O)N[C@@H](CCC(=O)OC(C)(C)C)C(=O)N[C@H](C(N)=O)C(C)C (Decanoyl-PLE(OtBu)V-NH2)
- Activity (HEK293 [1]): 114%

SMILES: COC(=O)[C@@H](NC(=O)[C@H](CCC(=O)OC(C)(C)C)NC(=O)[C@H](CC(C)C)NC(=O)[C@@H]1CCCN1C(=O)OCC1c2ccccc2-c2ccccc21)C(C)C (Fmoc-PLE(OtBu)V-OMe)
- Activity (HEK293 [1]): 76.9%

SMILES: CC(C)C[C@H](NC(=O)[C@@H]1CCCN1)C(=O)N[C@@H](CCC(=O)OC(C)(C)C)C(=O)N[C@H](C(N)=O)C(C)C (H-PLE(OtBu)V-NH2)
- Activity (HEK293 [1]): 114%

SMILES: CC(C)C[C@H](NC(=O)[C@@H]1CCCN1S(=O)(=O)c1ccc(F)cc1)C(=O)N[C@@H](CCC(=O)OC(C)(C)C)C(=O)N[C@H](C(N)=O)C(C)C ({Benzenesulfonyl(4-F)}-PLE(OtBu)V-NH2)
- Activity (HEK293 [1]): 86.4%

SMILES: CC(C)C[C@H](NC(=O)[C@@H]1CCCN1C(=O)c1ccc(F)cc1)C(=O)N[C@@H](CCC(=O)OC(C)(C)C)C(=O)N[C@H](C(N)=O)C(C)C ({Benzoyl(4-F)}-PLE(OtBu)V-NH2)
- Activity (HEK293 [3]): Non-Toxic
- inhibition (HEK293 [6]): inactive

SMILES: CC(C)C[C@H](NC(=O)[C@@H]1CCCN1C(=O)NC12CC3CC(CC(C3)C1)C2)C(=O)N[C@@H](CCC(=O)OC(C)(C)C)C(=O)N[C@H](C(N)=O)C(C)C ({NH(1-Adamantyl)-CO}-PLE(OtBu)V-NH2)
- Activity (HEK293 [1]): 83.5%
